In brackets after ≈: the same amount, converted by molar mass. Blank lines part the entries; values can stand above or below the molecule they belong to. Activity calls are given as the source filed them. The calls are words filed in the database; no cut-off is given here.
Tests used:
[1] = organism: Cavia porcellus; assay: In vitro bronchodilator activity in isolated guinea pig tracheal spiral preparation; format: functional; settings: Trachea
In short: (§1)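 Guinea pig tracheal spiral held under 1.0 g tension, equilibrated 90–120 min to maximal spontaneous tonus. One drug concentration per spiral, ≥3 trials per concentration. Relaxation was expressed as % of that produced by papaverine (10 µg/mL) in the same tissue. Concentrations are bath values in µg/mL; the 50%-relaxation concentration was obtained by regression.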

[2] = organism: Cavia porcellus; assay: Evaluation of in vitro bronchodilator activity in isolated guinea pig tracheal spiral preparation; format: functional; settings: Trachea; in short: as §1
[3] = system: Rattus norvegicus; assay: In vivo bronchodilator activity in methacholine (intravenous) induced bronchospasm in male Harlan-Sprague-Dawley rats when administered intraduodenally; format: functional
[4] = system: Rattus norvegicus; assay: Antiallergic activity by passive cutaneous anaphylaxis test in ovalbumin sensitized male Harlan-Sprague-Dawley rats at 25 mg/kg oral dose (inactive); format: functional, organism-based; design: dose 25 mg/kg
In short: (§2)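 Donor rats got egg albumin im (1 mg/rat) plus killed B. pertussis vaccine ip (2 × 10¹⁰ organisms/rat) and were bled 10–12 days later for IgE-rich antiserum. Recipient rats (100–150 g) were sensitized intradermally with 0.1 mL of 1:2.5 and 1:10 antiserum dilutions.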

[5] = system: Rattus norvegicus; assay: In vivo bronchodilator activity in methacholine (intravenous) induced bronchospasm in male Harlan-Sprague-Dawley rats when administered intraduodenally; statistically significant inhibition of < 50% at thr stated dose; format: functional
[6] = system: Rattus norvegicus; assay: Antiallergic activity was evaluated by inhibition of allergen-induced bronchospasm in male Harlan-Wistar rats when administered intraduodenally 15 min prior to antigen challenge; format: functional; settings: intraduodenal
[7] = system: Rattus norvegicus; assay: Antiallergic activity was evaluated by passive cutaneous anaphylaxis test in egg albumin sensitized male Harlan-Sprague-Dawley rats when administered perorally; format: functional; settings: po; in short: as §2
[8] = Inhibition of rat lung cGMP-Phosphodiesterase
[9] = system: Rattus norvegicus; assay: Antiallergic activity by passive cutaneous anaphylaxis test in rats by intraduodenal administration; format: functional
In short: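 Recipient male Harlan-Sprague-Dawley or Wistar rats (100–150 g) received 0.1 mL intradermal antiserum at 1:2.5 and 1:10. Donor antiserum came from rats given egg albumin 1 mg im plus killed B. pertussis 2 × 10¹⁰ ip, bled 10–12 days later. After 48 h, drug went intraduodenally under anesthesia, then iv egg albumin 25 mg/kg with Evans blue 25 mg/kg. Read-out was spot-diameter inhibition versus controls, ≥5 rats/dose; ED50 was estimated.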

[10] = system: Rattus norvegicus; assay: Antiallergic activity by passive cutaneous anaphylaxis test in rats by intravenous administration; format: functional; in short: as §2
[11] = system: Rattus norvegicus; assay: Percent inhibition of PCA reaction in anesthetized rats at 47.6 mg/kg oral administration for 24 hr r; format: functional
In short: (§3)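 Passive cutaneous anaphylaxis in anesthetized rats. Passive sensitization used intradermal IgE antiserum (1:2.5 and 1:10), with a 48-h latent period. Intraduodenal or oral dose is expressed as free-acid equivalent of the salt given. Rats were challenged at 15 min, 3, 6 or 24 h with iv egg albumin 25 mg/kg plus Evans blue 25 mg/kg. Inhibition was calculated from mean spot diameters versus vehicle controls, 10 animals per dose.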

[12] = system: Rattus norvegicus; assay: Percent inhibition of PCA reaction in anesthetized rats at 47.6 mg/kg oral administration for 3 hr; format: functional; in short: as §3
[13] = system: Rattus norvegicus; assay: Percent inhibition of PCA reaction in anesthetized rats at 47.6 mg/kg oral administration for 6 hr; format: functional; in short: as §3
[14] = system: Rattus norvegicus; assay: Percent inhibition of PCA reaction in anesthetized rats after 11.7 mg/kg intraduodenal administration for 15 min; format: functional; settings: 0.25 h; in short: as §3
[15] = system: Rattus norvegicus; assay: Percent inhibition of PCA reaction in anesthetized rats at 47.6 mg/kg oral administration for 15 min; format: functional; settings: 0.25 h; in short: as §3
[16] = organism: Rattus norvegicus; assay: Antiallergic activity by passive cutaneous anaphylaxis test in vitro in rats; format: functional
In short: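 Peritoneal mast cells were lavaged from male Harlan-Sprague-Dawley rats (200–300 g) with HBSS containing 0.1% albumin and 5 mM phosphate. Cells were sensitized with IgE antiserum plus heparin for 2 h at 37 °C, then challenged with egg albumin, drug added simultaneously. After 10 min, histamine was measured fluorimetrically; inhibition versus no-drug release, four trials per concentration.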

[17] = system: Rattus norvegicus; assay: Percent inhibition of PCA reaction in anesthetized rats at 11.7 mg/kg intraduodenal administration for 3 hr
[18] = system: Rattus norvegicus; assay: Antiallergic activity by passive cutaneous anaphylaxis test in ovalbumin sensitized male Harlan-Sprague-Dawley rats administered orally; format: functional; settings: po; in short: as §2
[19] = system: Rattus norvegicus; assay: Antiallergic activity by passive cutaneous anaphylaxis test in ovalbumin sensitized male Harlan-Sprague-Dawley rats by oral dose; format: functional; in short: as §2
[20] = system: Rattus norvegicus; assay: Antiallergic activity by passive cutaneous anaphylaxis test in ovalbumin sensitized male Harlan-Sprague-Dawley rats administered perorally; format: functional; settings: po; in short: as §2
[21] = organism: Rattus norvegicus; assay: Antiallergic activity in in vitro antigen-induced histamine release from isolated mast cells; format: functional, cell-based
In short: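 Peritoneal lavage cells from male Harlan-Sprague-Dawley rats (200–300 g), collected in HBSS with 0.1% human albumin and 5 mM phosphate. Cells were sensitized 2 h at 37 °C in rat antiserum with heparin, then challenged with EA; drug was added together with antigen at several concentrations, 4 trials each. After 10 min, histamine was measured fluorimetrically and % inhibition calculated vs drug-free release.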

SMILES: CSC1=C2N=CN=C2N(Cc2ccc(Cl)cc2)C2=NCCN21
IC50 [2]: 8.1 µg/mL (≈ 24.4 µM)
ED50 [3]: > 30 mg/kg

SMILES: CCCCn1cnc2c1C(=O)N1CCN=C1N2Cc1ccc(Cl)cc1
IC50 [1]: 15.5 µg/mL (≈ 43.3 µM)
ED50 [5]: > 10 mg/kg

SMILES: CC1CN2C(=O)c3c(ncn3C)N(Cc3ccc(Cl)cc3)C2=N1 (stereo not drawn)
IC50 [1]: 2.3 µg/mL (≈ 6.97 µM)
ED50 [3]: 1.1 mg/kg
ED50 [6]: 3.4 mg/kg
ED50 [7]: 28.9 mg/kg

SMILES: Cn1c(=O)c2nc[nH]c2n(C)c1=O.O [THEOPHYLLINE]
IC50 [2]: 18.5 µg/mL
Ki [8]: 1150 µM
ED50 [9]: 11.7 mg/kg
ED50 [10]: > 7.9 mg/kg
inhibition in vivo at 47.6 mg/kg [11]: 0%
inhibition in vivo at 47.6 mg/kg [12]: 52.5%
inhibition in vivo at 47.6 mg/kg [13]: 13%
inhibition in vivo at 11.7 mg/kg [14]: 42.4%
inhibition in vivo at 47.6 mg/kg [15]: 51.9%
IC50 [16]: 2500 µM
inhibition in vivo at 11.7 mg/kg [17]: 25.1%

SMILES: CC(C)CN1C2=NCCN2C(=O)c2[nH]c(C(C)C)nc21
IC50 [1]: 11.5 µg/mL (≈ 41.8 µM)
ED50 [3]: 9.5 mg/kg
ED50 [7]: 15.3 mg/kg

SMILES: CC1(C)CN2C(=O)c3[nH]cnc3N(Cc3ccc(Cl)cc3)C2=N1
IC50 [1]: 14.3 µg/mL (≈ 43.4 µM)
ED50 [6]: 3 mg/kg
ED50 [18]: 35.3 mg/kg

SMILES: CCc1nc2c([nH]1)N(CC(C)C)C1=NCCN1C2=O
IC50 [1]: 16.7 µg/mL (≈ 63.9 µM)

SMILES: Oc1c2ncnc-2n(Cc2ccc(Cl)cc2)c2nccn12
IC50 [1]: 4.1 µg/mL (≈ 13.7 µM)
ED50 [3]: 8.1 mg/kg

SMILES: CC(C)CN1C2=NCCN2C(=O)c2[nH]cnc21
IC50 [1]: 6.3 µg/mL (≈ 27 µM)
ED50 [19]: > 25 mg/kg

SMILES: Cc1nc2c([nH]1)C(=O)N1CC(C)N=C1N2Cc1ccc(Cl)cc1 (stereo not drawn)
IC50 [1]: 4.4 µg/mL (≈ 13.3 µM)
ED50 [3]: 1 mg/kg
ED50 [6]: 1.23 mg/kg
ED50 [7]: 30.2 mg/kg

SMILES: CC(C)CN1C2=NCCN2C(=O)c2[nH]nnc21
IC50 [1]: ~200 µg/mL (≈ 854 µM)
ED50 [5]: > 30 mg/kg
ED50 [20]: > 30 mg/kg

SMILES: O=C([O-])c1cc(=O)c2c(OCC(O)COc3cccc4oc(C(=O)[O-])cc(=O)c34)cccc2o1.[Na+].[Na+] [CROMOLYN SODIUM]
ED50 [10]: 0.29 mg/kg
IC50 [21]: 8 µM

Now from value to molecule, other results behind:

IC50 [1]: 49 µg/mL (≈ 162 µM)
SMILES: O=C1c2[nH]cnc2N(Cc2ccccc2Cl)C2=NCCN12

IC50 [2]: 54 µg/mL (≈ 142 µM)
SMILES: O=C1c2[nH]c(Br)nc2N(Cc2ccc(Cl)cc2)C2=NCCN12

IC50 [1]: 2.9 µg/mL (≈ 9.18 µM)
SMILES: Cn1cnc2c1C(=O)N1CCN=C1N2Cc1ccc(Cl)cc1
ED50 [3]: 8.8 mg/kg
ED50 [4]: inactive

IC50 [1]: 5.1 µg/mL (≈ 16 µM)
SMILES: S=C1c2[nH]cnc2N(Cc2ccc(Cl)cc2)C2=NCCN12
ED50 [5]: > 30 mg/kg

IC50 [1]: 1.1 µg/mL (≈ 3.34 µM)
SMILES: C[C@@H]1N=C2N(Cc3ccc(Cl)cc3)c3[nH]cnc3C(=O)N2[C@H]1C
ED50 [3]: 5 mg/kg
ED50 [6]: 2.8 mg/kg
ED50 [7]: 35.5 mg/kg

IC50 [1]: 5.3 µg/mL (≈ 16.8 µM)
SMILES: Cc1nc2c([nH]1)N(Cc1ccc(Cl)cc1)C1=NCCN1C2=O
ED50 [3]: 1.3 mg/kg

IC50 [1]: > 200 µg/mL
SMILES: O=C1c2[nH]nnc2N(Cc2ccc(F)cc2)C2=NCCN12
ED50 [5]: > 10 mg/kg

IC50 [2]: 13.7 µg/mL (≈ 39.4 µM)
SMILES: CSc1nc2c([nH]1)N(Cc1ccc(Cl)cc1)C1=NCCN1C2=O
ED50 [3]: > 30 mg/kg

IC50 [1]: 22.5 µg/mL (≈ 84.2 µM)
SMILES: O=C1c2nc[nH]c2N(Cc2ccccc2)C2=NCCN12
ED50 [4]: inactive
